Measurements: ChEMBL document CHEMBL4190249, “Antiproliferative and apoptotic activities of sequence-specific histone acetyltransferase inhibitors” (Eur J Med Chem, 2017)
The source made the active and inactive calls. The calls are words filed in the database; no cut-off is given here.

How the values were obtained:
A549 [1] = experiment: Upregulation of NEFL gene expression in human A549 cells at 2 uM after 48 hrs by microarray analysis relative to control; type: functional
Procedure, shortened: (§1)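 A549 cells plated at 2×10^5 cells/well, treated 48 h at 2 μM, with DMSO vehicle as control. Whole-genome transcriptional profiling followed the manufacturer's protocol. Total RNA integrity was checked by Bioanalyzer before arraying.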

[2] = target: Cellular tumor antigen p53 (Homo sapiens) (UniProt P04637); experiment: Activation of p53 in human A549 cells assessed as upregulation of CD70 gene expression at 2 uM after 48 hrs by microarray analysis relative to control; type: cell-based; procedure, shortened: as §1
Chain of Cellular tumor antigen p53 (Homo sapiens) (P04637 whole entry, looked up): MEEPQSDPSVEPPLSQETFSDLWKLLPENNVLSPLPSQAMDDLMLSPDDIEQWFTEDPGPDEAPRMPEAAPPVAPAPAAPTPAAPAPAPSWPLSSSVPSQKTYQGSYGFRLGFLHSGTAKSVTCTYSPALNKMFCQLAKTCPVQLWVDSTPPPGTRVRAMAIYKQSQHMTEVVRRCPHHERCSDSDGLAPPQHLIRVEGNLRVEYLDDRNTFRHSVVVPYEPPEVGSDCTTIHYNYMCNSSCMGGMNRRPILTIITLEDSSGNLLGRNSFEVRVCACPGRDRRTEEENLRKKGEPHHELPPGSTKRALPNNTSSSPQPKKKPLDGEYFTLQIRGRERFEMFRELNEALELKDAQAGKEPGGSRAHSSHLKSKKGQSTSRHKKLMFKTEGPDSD

A549 [3] = experiment: Upregulation of MIR3189 gene expression in human A549 cells at 2 uM after 48 hrs by microarray analysis relative to control; type: functional; procedure, shortened: as §1
A549 [4] = experiment: Upregulation of CDKN1A gene expression in human A549 cells at 2 uM after 48 hrs by microarray analysis relative to control; type: functional; procedure, shortened: as §1
[5] = target: Cellular tumor antigen p53 (Homo sapiens) (UniProt P04637); experiment: Activation of p53 in human A549 cells assessed as upregulation of FDXR gene expression at 2 uM after 48 hrs by microarray analysis relative to control; type: cell-based; procedure, shortened: as §1
[6] = target: Cellular tumor antigen p53 (Homo sapiens) (UniProt P04637); experiment: Activation of p53 in human A549 cells assessed as upregulation of MDM2 gene expression at 2 uM after 48 hrs by microarray analysis relative to control; type: cell-based; procedure, shortened: as §1
A549 [7] = experiment: Upregulation of MIR4713 gene expression in human A549 cells at 2 uM after 48 hrs by microarray analysis relative to control; type: functional; procedure, shortened: as §1
dsDNA [8] = experiment: Binding affinity to 5'-ACTTATCCACTATAGA-3'/3'-TGAATAGGTGATATCT-5' dsDNA (unknown origin) assessed as change in melting temperature at 2.5 uM by spectrophotometric method; type: nucleic-acid assay
A549 [9] = experiment: Upregulation of WDR63 gene expression in human A549 cells at 2 uM after 48 hrs by microarray analysis relative to control; type: functional; procedure, shortened: as §1
[10] = target: Cellular tumor antigen p53 (Homo sapiens) (UniProt P04637); experiment: Activation of p53 in human A549 cells assessed as upregulation of BTG2 gene expression at 2 uM after 48 hrs by microarray analysis relative to control; type: cell-based; procedure, shortened: as §1
MV4-11 = experiment: Antiproliferative activity against human MV4-11 cells harboring wild type p53 after 96 hrs by WST8 assay; type: functional, cell-based; settings: MV4-11, 96 h
[11] = target: Cellular tumor antigen p53 (Homo sapiens) (UniProt P04637); experiment: Activation of p53 in human A549 cells assessed as upregulation of TP53INP1 gene expression at 2 uM after 48 hrs by microarray analysis relative to control; type: cell-based; procedure, shortened: as §1
A549 [12] = experiment: Downregulation of SNORA9 gene expression in human A549 cells at 2 uM after 48 hrs by microarray analysis relative to control; type: functional; procedure, shortened: as §1
A549 [13] = experiment: Upregulation of POLH gene expression in human A549 cells at 2 uM after 48 hrs by microarray analysis relative to control; type: functional; procedure, shortened: as §1
SW-620 = experiment: Antiproliferative activity against human SW620 cells harboring p53 mutant assessed as cell viability at 10 uM after 96 hrs by WST8 assay relative to control; type: functional; settings: SW-620, 96 h, read-out: Activity
Procedure, shortened: (§2)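 Cells seeded at 5×10^3 per well and grown 24 h at 37°C, 5% CO2. A549 medium was DMEM with 10% FBS and 2 mM L-glutamine. SW620 medium had 10% FBS and 1% penicillin/streptomycin. Medium was then replaced with conjugate at 0.1, 1, 5 or 10 μM for 96 h. WST-8 reagent was added and absorbance read at 450 nm. Results are mean ± SD.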

[14] = target: Cellular tumor antigen p53 (Homo sapiens) (UniProt P04637); experiment: Activation of p53 in human A549 cells assessed as upregulation of SPATA18 gene expression at 2 uM after 48 hrs by microarray analysis relative to control; type: cell-based; procedure, shortened: as §1
[15] = target: Cellular tumor antigen p53 (Homo sapiens) (UniProt P04637); experiment: Activation of p53 in human A549 cells assessed as upregulation of CYFIP2 gene expression at 2 uM after 48 hrs by microarray analysis relative to control; type: cell-based; procedure, shortened: as §1
A549 [16] = experiment: Upregulation of ABCA12 gene expression in human A549 cells at 2 uM after 48 hrs by microarray analysis relative to control; type: functional; procedure, shortened: as §1
[17] = target: Cellular tumor antigen p53 (Homo sapiens) (UniProt P04637); experiment: Activation of p53 in human A549 cells assessed as upregulation of SESN1 gene expression at 2 uM after 48 hrs by microarray analysis relative to control; type: cell-based; procedure, shortened: as §1
A549 [18] = experiment: Downregulation of ULBP1 gene expression in human A549 cells at 2 uM after 48 hrs by microarray analysis relative to control; type: functional; procedure, shortened: as §1
dsDNA [19] = experiment: Binding affinity to 5'-ACTTATTCCATATAGA-3'/3'-TGAATAAGGTATATCT-5' dsDNA (unknown origin) assessed as change in melting temperature at 2.5 uM by spectrophotometric method; type: nucleic-acid assay
A549 [20] = experiment: Upregulation of ANKRD1 gene expression in human A549 cells at 2 uM after 48 hrs by microarray analysis relative to control; type: functional; procedure, shortened: as §1
[21] = target: Cellular tumor antigen p53 (Homo sapiens) (UniProt P04637); experiment: Activation of p53 in human A549 cells assessed as downregulation of CHAC1 gene expression at 2 uM after 48 hrs by microarray analysis relative to control; type: cell-based; procedure, shortened: as §1
[22] = target: Cellular tumor antigen p53 (Homo sapiens) (UniProt P04637); experiment: Activation of p53 in human A549 cells assessed as downregulation of CARS gene expression at 2 uM after 48 hrs by microarray analysis relative to control; type: cell-based; procedure, shortened: as §1
A549 [23] = experiment: Upregulation of GDF15 gene expression in human A549 cells at 2 uM after 48 hrs by microarray analysis relative to control; type: functional; procedure, shortened: as §1
[24] = target: Cellular tumor antigen p53 (Homo sapiens) (UniProt P04637); experiment: Activation of p53 in human A549 cells assessed as downregulation of STC2 gene expression at 2 uM after 48 hrs by microarray analysis relative to control; type: cell-based; procedure, shortened: as §1
A549 [25] = experiment: Downregulation of ASNS gene expression in human A549 cells at 2 uM after 48 hrs by microarray analysis relative to control; type: functional; procedure, shortened: as §1
[26] = target: Histone acetyltransferase p300 (Homo sapiens, UniProt Q09472); experiment: Inhibition of p300 (unknown origin) using H3 peptide and acetyl-coA as substrate by fluorometric assay
Chain of Histone acetyltransferase p300 (Q09472 whole entry, the tested form may be a part): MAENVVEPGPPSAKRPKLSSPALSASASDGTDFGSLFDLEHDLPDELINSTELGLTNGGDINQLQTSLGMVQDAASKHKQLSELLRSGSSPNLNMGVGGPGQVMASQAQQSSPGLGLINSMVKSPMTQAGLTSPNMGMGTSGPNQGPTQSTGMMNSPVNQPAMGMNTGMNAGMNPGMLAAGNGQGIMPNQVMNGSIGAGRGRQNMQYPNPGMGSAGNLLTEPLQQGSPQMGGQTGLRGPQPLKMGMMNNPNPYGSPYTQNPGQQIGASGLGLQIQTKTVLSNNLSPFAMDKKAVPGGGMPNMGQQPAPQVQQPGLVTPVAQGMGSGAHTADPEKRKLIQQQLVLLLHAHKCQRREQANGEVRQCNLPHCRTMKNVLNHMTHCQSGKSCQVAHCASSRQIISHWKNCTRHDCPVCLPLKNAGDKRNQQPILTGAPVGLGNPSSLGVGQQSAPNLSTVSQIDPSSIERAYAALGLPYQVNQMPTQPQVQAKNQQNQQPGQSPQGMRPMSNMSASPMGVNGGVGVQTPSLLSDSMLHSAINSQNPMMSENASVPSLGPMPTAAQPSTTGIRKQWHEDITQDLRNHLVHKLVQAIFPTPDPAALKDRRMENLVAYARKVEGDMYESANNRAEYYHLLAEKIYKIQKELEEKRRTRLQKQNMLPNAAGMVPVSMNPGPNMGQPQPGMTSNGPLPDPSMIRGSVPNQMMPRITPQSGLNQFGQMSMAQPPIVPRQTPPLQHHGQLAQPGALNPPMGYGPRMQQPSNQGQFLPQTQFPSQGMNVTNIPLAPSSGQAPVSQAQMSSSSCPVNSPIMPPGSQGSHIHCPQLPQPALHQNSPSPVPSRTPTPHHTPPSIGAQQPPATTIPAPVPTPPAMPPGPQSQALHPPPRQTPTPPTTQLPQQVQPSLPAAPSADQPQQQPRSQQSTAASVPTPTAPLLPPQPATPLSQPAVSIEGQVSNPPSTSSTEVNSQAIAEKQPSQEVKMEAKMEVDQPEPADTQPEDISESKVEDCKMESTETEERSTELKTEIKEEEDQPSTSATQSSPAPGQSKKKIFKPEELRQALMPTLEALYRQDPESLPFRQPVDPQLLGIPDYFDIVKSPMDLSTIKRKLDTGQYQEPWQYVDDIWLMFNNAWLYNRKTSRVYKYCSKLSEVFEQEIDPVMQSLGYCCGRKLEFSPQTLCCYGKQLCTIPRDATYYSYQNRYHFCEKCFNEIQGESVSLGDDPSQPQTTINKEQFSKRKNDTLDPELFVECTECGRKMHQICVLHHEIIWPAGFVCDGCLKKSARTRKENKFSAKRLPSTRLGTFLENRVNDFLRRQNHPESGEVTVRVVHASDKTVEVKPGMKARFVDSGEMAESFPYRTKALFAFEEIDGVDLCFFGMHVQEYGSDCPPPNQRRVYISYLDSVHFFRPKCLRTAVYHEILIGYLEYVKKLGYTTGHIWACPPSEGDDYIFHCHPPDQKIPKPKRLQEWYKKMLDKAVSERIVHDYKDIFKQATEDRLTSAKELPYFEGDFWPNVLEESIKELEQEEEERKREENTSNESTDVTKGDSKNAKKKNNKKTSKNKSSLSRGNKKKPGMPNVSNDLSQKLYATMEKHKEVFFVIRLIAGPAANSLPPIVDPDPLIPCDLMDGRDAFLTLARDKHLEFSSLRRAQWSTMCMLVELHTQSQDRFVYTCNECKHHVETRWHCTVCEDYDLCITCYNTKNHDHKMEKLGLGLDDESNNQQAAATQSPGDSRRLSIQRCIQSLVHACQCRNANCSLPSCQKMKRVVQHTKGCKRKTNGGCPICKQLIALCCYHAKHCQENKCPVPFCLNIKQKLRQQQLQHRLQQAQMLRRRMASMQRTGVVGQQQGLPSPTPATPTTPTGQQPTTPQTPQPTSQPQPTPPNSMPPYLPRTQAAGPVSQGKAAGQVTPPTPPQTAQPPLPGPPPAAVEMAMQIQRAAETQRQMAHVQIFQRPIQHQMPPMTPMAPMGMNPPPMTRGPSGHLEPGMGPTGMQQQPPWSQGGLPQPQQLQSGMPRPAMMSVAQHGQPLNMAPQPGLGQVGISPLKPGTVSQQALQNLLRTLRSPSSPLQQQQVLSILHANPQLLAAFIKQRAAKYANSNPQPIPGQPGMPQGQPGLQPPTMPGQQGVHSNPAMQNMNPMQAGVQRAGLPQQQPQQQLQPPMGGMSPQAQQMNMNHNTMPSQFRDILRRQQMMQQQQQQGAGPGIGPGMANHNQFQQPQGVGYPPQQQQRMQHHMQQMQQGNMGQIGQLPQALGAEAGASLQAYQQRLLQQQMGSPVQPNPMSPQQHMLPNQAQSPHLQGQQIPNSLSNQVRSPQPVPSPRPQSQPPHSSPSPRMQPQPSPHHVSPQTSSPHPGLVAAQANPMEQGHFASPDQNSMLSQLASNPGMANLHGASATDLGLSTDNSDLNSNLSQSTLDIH
Procedure, shortened: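 Fluorometric HAT kit assay with recombinant p300 core domain as enzyme and acetyl-CoA plus H3 histone peptide as substrates. Effectors were tested at 1 and 5 μM. HeLa nuclear extract served as positive control, and 0.5% DMSO was set as 100% activity.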

A549 [27] = experiment: Upregulation of SULF2 gene expression in human A549 cells at 2 uM after 48 hrs by microarray analysis relative to control; type: functional; procedure, shortened: as §1
[28] = target: Cellular tumor antigen p53 (Homo sapiens) (UniProt P04637); experiment: Activation of p53 in human A549 cells assessed as upregulation of FAS gene expression at 2 uM after 48 hrs by microarray analysis relative to control; type: cell-based; procedure, shortened: as §1
A549 [29] = experiment: Upregulation of GAS6-AS1 gene expression in human A549 cells at 2 uM after 48 hrs by microarray analysis relative to control; type: functional; procedure, shortened: as §1
A549 [30] = experiment: Downregulation of TAS2R30 gene expression in human A549 cells at 2 uM after 48 hrs by microarray analysis relative to control; type: functional; procedure, shortened: as §1
A549 [31] = experiment: Induction of apoptosis in human A549 cells at 2 uM after 48 hrs by Annexin V-FITC/ethidium homodimer-3/Hoechst 33342 staining based fluorescence microscopic method; type: functional, cell-based
Procedure, shortened: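 A549 cells seeded in chamber slides at 2×10^4 cells/well and exposed to 2 μM for 48 h; vehicle control 0.1% DMSO. Cells were washed in binding buffer and stained with FITC-annexin V (apoptotic), ethidium homodimer III (necrotic) and Hoechst 33342 (all nuclei), then imaged by confocal fluorescence microscopy.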

A549 [32] = experiment: Upregulation of UIMC1 gene expression in human A549 cells at 2 uM after 48 hrs by microarray analysis relative to control; type: functional; procedure, shortened: as §1
A549 [33] = experiment: Downregulation of GUSBP3 gene expression in human A549 cells at 2 uM after 48 hrs by microarray analysis relative to control; type: functional; procedure, shortened: as §1
A549 [34] = experiment: Upregulation of MIR3685 gene expression in human A549 cells at 2 uM after 48 hrs by microarray analysis relative to control; type: functional; procedure, shortened: as §1
A549 [35] = experiment: Antiproliferative activity against human A549 cells after 96 hrs by WST8 assay; type: functional, cell-based; procedure, shortened: as §2
A549 [36] = experiment: Upregulation of SCARNA7 gene expression in human A549 cells at 2 uM after 48 hrs by microarray analysis relative to control; type: functional; procedure, shortened: as §1
A549 [37] = experiment: Downregulation of ALDH1L2 gene expression in human A549 cells at 2 uM after 48 hrs by microarray analysis relative to control; type: functional; procedure, shortened: as §1
[38] = target: Cellular tumor antigen p53 (Homo sapiens) (UniProt P04637); experiment: Activation of p53 in human A549 cells assessed as upregulation of EDA2R gene expression at 2 uM after 48 hrs by microarray analysis relative to control; type: cell-based; procedure, shortened: as §1
MDA-MB-231 = experiment: Antiproliferative activity against human MDA-MB-231 cells harboring p53 mutant assessed as cell viability at 10 uM after 96 hrs by WST8 assay relative to control; type: functional; settings: MDA-MB-231, 96 h, read-out: Activity
[39] = target: Cellular tumor antigen p53 (Homo sapiens) (UniProt P04637); experiment: Activation of p53 in human A549 cells assessed as upregulation of DDB2 gene expression at 2 uM after 48 hrs by microarray analysis relative to control; type: cell-based; procedure, shortened: as §1

fold change (FC) [2]: 1.83
fold change (FC) [5]: 2
fold change (FC) [6]: 1.97
ΔTm (dsDNA [8]): 11.5 °C
fold change (FC) [10]: 2.35
IC50 (MV4-11): 2600 nM
fold change (FC) [11]: 1.85
fold change (FC) [14]: 2.98
fold change (FC) [15]: 1.88
fold change (FC) [17]: 1.91
ΔTm (dsDNA [19]): 18.1 °C
fold change (FC) [21]: 3.64
fold change (FC) [22]: 1.9
fold change (FC) [24]: 2.34
IC50 [26]: 3.9 to 4.2 µM
fold change (FC) [28]: 1.83
IC50 (A549 [35]; A549, 96 h): 1800 nM
fold change (FC) [38]: 2.53
fold change (FC) [39]: 1.8
Structure (SMILES): CC1=NN(c2ccc(C(=O)NCCOCCOCC(=O)NCCC(=O)Nc3cc(C(=O)Nc4cn(C)c(C(=O)Nc5cn(C)c(C(=O)Nc6cc(C(=O)NCCCC(=O)Nc7cc(C(=O)Nc8cc(C(=O)Nc9cc(C(=O)Nc%10cc(C(=O)NCCCN(C)C)n(C)c%10)n(C)c9)n(C)c8)n(C)c7)n(C)c6)n5)n4)n(C)c3)cc2)C(=O)/C1=C/c1ccc(-c2cc(C)c(C)cc2[N+](=O)[O-])o1
fold change (FC) (A549 [1]): 1.8
fold change (FC) (A549 [3]): 2.32
fold change (FC) (A549 [4]): 2.28
fold change (FC) (A549 [7]): 1.94
fold change (FC) (A549 [9]): 2.03
fold change (FC) (A549 [12]): 1.81
fold change (FC) (A549 [13]): 1.88
viability at 10 µM (SW-620): 78.4%
fold change (FC) (A549 [16]): 2.42
fold change (FC) (A549 [18]): 2.34
fold change (FC) (A549 [20]): 1.81
fold change (FC) (A549 [23]): 1.81
fold change (FC) (A549 [25]): 2.01
fold change (FC) (A549 [27]): 2.13
fold change (FC) (A549 [29]): 1.81
fold change (FC) (A549 [30]): 2.01
Activity (A549 [31]): Active
fold change (FC) (A549 [32]): 1.94
fold change (FC) (A549 [33]): 2.63
fold change (FC) (A549 [34]): 1.89
Activity (A549 [35]): Dose-dependent effect
fold change (FC) (A549 [36]): 1.89
fold change (FC) (A549 [37]): 1.86
viability at 10 µM (MDA-MB-231): 69.3%
